Results taken from ChEMBL document CHEMBL4732121, “Imidazo[1,2-a]quinoxalines for melanoma treatment with original mechanism of action” (Eur J Med Chem, 2021).

Legend:
[1] = test system: A-375; assay: Antiproliferative activity against human A-375 cells assessed as reduction in cell viability measured after 96 hrs by MTT assay; assay type: functional, cell-based
In short: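 A375 cells in RPMI-1640 with 10% heat-inactivated FBS, 2 mM L-glutamine and antibiotics, 37°C, 5% CO₂. Seeded at 5000 cells/well and attached overnight, then exposed to 10⁻⁵–3.2.10⁻⁹ M in 0.15% DMSO/medium for 96 h. MTT at 0.5 mg/ml final for 4 h, formazan dissolved in 10% SDS/0.01 M HCl, OD 570 nm. At least three experiments in triplicate; IC50 from sigmoidal dose–response curves.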

[2] = test system: A2058; assay: Antiproliferative activity against human A2058 cells assessed as reduction in cell viability measured after 96 hrs by MTT assay; assay type: functional, cell-based; conditions: A2058, 96 h
[3] = test system: MeWo; assay: Antiproliferative activity against human MeWo cells assessed as reduction in cell viability measured after 96 hrs by MTT assay; assay type: functional, cell-based
[4] = Inhibition of pig brain tubulin polymerization at 5 uM measured after 45 mins by turbidimetry based spectrophotometric method relative to control; assay type: tissue-based, Sus scrofa; conditions: 0.75 h
[5] = test system: IPC-298; assay: Antiproliferative activity against human IPC-298 cells assessed as reduction in cell viability measured after 96 hrs by MTT assay; assay type: functional, cell-based; conditions: IPC-298, 96 h

Row | IC50 ([1]; Homo sapiens, A-375, 96 h) [nM] | SMILES | other results
1 | 30 | CN(C)c1nc2ccccc2n2c(-c3ccc(O)c(O)c3)cnc12 | –
2 | > 10000 | CNc1nccn2c(-c3ccc(O)c(O)c3)cnc12 | –
3 | > 10000 | Nc1nccn2c(-c3ccc(O)c(O)c3)cnc12 | –
4 | > 10000 | CNc1nc2ccc(C(F)(F)F)cc2n2c(-c3ccc(OC)c(OC)c3)cnc12 | –
5 | > 10000 | COc1ccc(-c2cnc3c(NCCCNC(=O)OC(C)(C)C)nc4ccccc4n23)cc1OC | –
6 | 383 | CNc1nc2ccccc2n2c(-c3cccc(OC)c3)cnc12 | IC50 [2]: 185 nM; IC50 [3]: 125 nM; inhibition (INH) [4]: 84%; IC50 [5]: 469 nM
7 | – | NCCNc1nc2ccccc2n2c(-c3ccc(O)c(O)c3)cnc12 | IC50 ([1]; a-375): 1700 nM
